ChEMBL document CHEMBL1955820, “Diazeniumdiolated carbamates: a novel class of nitric oxide donors” (Bioorg Med Chem, 2012)

Columns and labels:
[1] = Prodrug activation in human TERT immortalized BJ-5ta cells assessed as intracellular NO-release by measuring increase in fluorescence at 10 uM after 90 mins by DAF-FM diacetate-based fluorescence assay relative to control; format: cell-based; conditions: htert-bj, 1.5 h
Summary of the method: (§1)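 BJ-5ta cells, grown in DMEM:199 medium (4:1) with 10% fetal calf serum, were loaded with 2.5 µM DAF-FM diacetate in HBSS for 30 min at 37 °C, 5% CO2, then rinsed into fresh HBSS. Compound in DMSO was added at 10 µM final for 90 min, with DMSO as control. Fluorescence was read at ex 485/em 525 nm. Mean of 16 independent experiments.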

U-937 [2] = assay: Prodrug activation in human U937 cells assessed as intracellular NO-release by measuring increase in fluorescence at 10 uM after 90 mins by DAF-FM diacetate-based fluorescence assay relative to control; format: cell-based; conditions: u-937, 1.5 h
Summary of the method: (§2)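 U937 cells in RPMI 1640 with 10% fetal calf serum at 37 °C, 5% CO2. Probe loading used 2.5 µM DAF-FM diacetate in HBSS for 30 min. Cells were then spun down, rinsed and resuspended in fresh HBSS. Compound in DMSO was added at 10 µM final for 90 min, with DMSO as control. Fluorescence was read at ex 485/em 525 nm.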

[3] = Drug uptake in human TERT immortalized BJ-5ta cells by DAF-FM diacetate-based fluorescence assay; format: ADME, cell-based; conditions: htert-bj; summary of the method: as §1
U-937 [4] = assay: Drug uptake in human U937 cells by DAF-FM diacetate-based fluorescence assay; format: ADME, cell-based; summary of the method: as §2
[5] = Prodrug activation in PBS assessed as production of nitrous oxide per mol of prodrug by gas chromatography in presence of GSH; conditions: buffer
Summary of the method: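 Glutathione-activated release in pH 7.4 buffer with 3.6–3.9 mM GSH and 50 µM DTPA, argon-sparged, at 37 °C. Prodrug was injected from a 10 mM DMSO stock. N2O was measured by GC with electron capture detection on a packed ShinCarbon column: 90 to 200 °C at 20 °C/min, He carrier 30 mL/min.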

Row | fold change (FC) (U-937 [2]) | Drug uptake (U-937 [4]) | Drug metabolism [5] [mol/mol] | SMILES | fold change (FC) [1] | Drug uptake [3]
1 | 5.56 | Active |  | CC(=O)OCO/N=[N+](\[O-])N(C(=O)OC(C)(C)C)C(C)C | 7.29 | Active
2 | 10.5 | Active | 0.02 | CC(C)N(C(=O)OC(C)(C)C)/[N+]([O-])=N/Oc1ccc([N+](=O)[O-])cc1[N+](=O)[O-] | 49.67 | Active

Row | SMILES | fold change (FC) (U-937 [2]) | Drug uptake (U-937 [4]) | Drug metabolism [5] [mol/mol] | fold change (FC) [1] | Drug uptake [3]
3 | CCOC(=O)N1CCN(/[N+]([O-])=N/Oc2ccc([N+](=O)[O-])cc2[N+](=O)[O-])CC1 | 2.64 |  |  | 5.48 | 
